Measured values of several laboratories.
Target: Serine/threonine-protein kinase PAK 5 (PAK5, Homo sapiens, UniProt Q9P286)

Structure (SMILES)	observed	method	concentration	remaining binding [%]
CO[C@H]1CC[C@H](CNc2ccc(S(=O)(=O)NC(=O)c3ccc(N4CCN(CC5=C(c6ccc(Cl)cc6)CC(C)(C)CC5)CC4)cc3Oc3cnc4[nH]ccc4c3)cc2[N+](=O)[O-])CC1	cell-free assay	competition with immobilised ligand	1 µM	99
c1cncc(-c2cccc(Nc3nccc(NC4CCCCC4)n3)c2)c1	binding	competition with immobilised ligand	10 µM	76
CS(=O)(=O)N1CCCC(NC(=O)[C@H](CCC2CCCCC2)NC(=O)c2ccc(CNc3ncnc4c3nnn4-c3ccccc3)cc2)C1 (stereo partly drawn)	cell-free assay	competition with immobilised ligand	0.1 µM	100
O=C(c1ccc(Nc2nccc(-c3cc4ccccc4s3)n2)cc1)N1CCC(N2CCCC2)CC1	binding	competition with immobilised ligand	1 µM	79
c1cnn2ncc(-c3ccnc(N4CCC45COC5)n3)c2c1	binding	–	1 µM	85
CN(C)CC#Cc1ccc(OCCCc2sc(N3CCc4cccc(C(=O)Nc5nc6ccccc6s5)c4C3)nc2C(=O)O)c(F)c1	cell-free assay	competition with immobilised ligand	1 µM	91
COc1ncc2cc3ccccc3nc2c1C#N	cell-free assay	competition with immobilised ligand	5 µM	100
C[C@@H](c1ccc(-n2cnc3c(N)ncnc32)cc1)N1CCc2nn(C)c(Cc3ccccc3)c2C1=O	binding	competition with immobilised ligand	0.1 µM	69
COc1ccnn2ncc(-c3ccnc(N(C)C)n3)c12	binding	–	1 µM	94
COc1cnc(Nc2cccc(S(N)(=O)=O)c2)nc1N1CCN(c2ccccc2)C(=O)C1	binding	competition with immobilised ligand	1 µM	82
N[C@@H]1CCN(c2nccc(-c3cnn4ncccc34)n2)C1	binding	–	1 µM	78
CCN1CCN(Cc2ccc(C(=O)Nc3ccc(C)c(Oc4ccc5c(c4)CC(=O)N5)c3)cc2C(F)(F)F)CC1	binding	competition with immobilised ligand	1 µM	86
O=C(NCCCC1CCCCC1)c1ccc(CNC(=O)c2cnn(-c3ccccc3)c2C(F)(F)F)cc1	cell-free assay	competition with immobilised ligand	0.1 µM	100
CC1CCCN1c1nccc(-c2cnn3ncccc23)n1 (stereo not drawn)	binding	–	1 µM	70
Cc1cnc(Nc2ccc(C(=O)N3CCC(N4CCCC4)CC3)cc2)nc1-c1cc2ccccc2s1	binding	competition with immobilised ligand	1 µM	68
CNCc1ccccc1-c1csc([C@H](C)Nc2nc(C)nc3cc(OC)c(OC)cc23)c1	cell-free assay	competition with immobilised ligand	1 µM	100
CN(C)c1ncc(F)c(-c2cnn3ncccc23)n1	binding	–	1 µM	76
O=C(NCCCN1CCOCC1)c1ccc(Nc2nccc(-c3cc4ccccc4s3)n2)cc1	binding	competition with immobilised ligand	1 µM	81
CN(C)c1ncnc(-c2ccc3nc(Nc4cc(CN5CCN(C(=O)CC(F)(F)F)CC5)ccn4)[nH]c3c2)c1Cl	cell-free assay	competition with immobilised ligand	1 µM	85
CN(CCCC(F)(F)F)c1nccc(-c2cnn3ncccc23)n1	binding	–	1 µM	100
O=C(Nc1c[nH]nc1C(=O)NC1CCNCC1)c1cc(F)cc(F)c1	binding	competition with immobilised ligand	1 µM	100
